Assays:
[1] = target: Vasopressin V2 receptor (Sus scrofa) (UniProt P32307); experiment: Affinity for vasopressin V2-receptor of porcine renal medullary membrane; format: tissue-based; settings: Renal medulla
In short: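 Porcine renal medullary membrane preparation; displacement of [³H]LVP binding. K_bind calculated from the IC50 by the competitive-inhibition relation Kb = IC50/(1 + L/K_D), with K_D taken as the dissociation constant of [³H]LVP.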

Rattus norvegicus = experiment: Dose required to decrease urine osmolality in rats from the hydropenic levels (~1500 mOsm/kg of H20) 300 mOsm/kg H20; format: functional
In short: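 Male rats were deprived of food and water overnight to give a stable hydropenic state (urine osmolality ~1500 mOsm/kg H₂O). Rats were kept in metabolism cages, four per cage, and given vehicle or one of four doses. Urine volume and osmolality were measured. ED (µg/kg) to lower Uosm to 300 mOsm/kg H₂O was averaged from one to three dose-response curves per peptide.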

Vasopressin V2 receptor = Vasopressin V2 receptor (Sus scrofa, UniProt P32307); experiment: Inhibition of LVP stimulated adenylate cyclase activity in pig kidney medullary membrane; format: functional, cell membranes
In short: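 LVP-stimulated adenylate cyclase in pig kidney medullary membranes. The inhibition constant K_i was derived from the competitive-inhibition equation. Values are the mean of triplicate determinations.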

Chain of Vasopressin V2 receptor (Sus scrofa) (P32307 whole entry): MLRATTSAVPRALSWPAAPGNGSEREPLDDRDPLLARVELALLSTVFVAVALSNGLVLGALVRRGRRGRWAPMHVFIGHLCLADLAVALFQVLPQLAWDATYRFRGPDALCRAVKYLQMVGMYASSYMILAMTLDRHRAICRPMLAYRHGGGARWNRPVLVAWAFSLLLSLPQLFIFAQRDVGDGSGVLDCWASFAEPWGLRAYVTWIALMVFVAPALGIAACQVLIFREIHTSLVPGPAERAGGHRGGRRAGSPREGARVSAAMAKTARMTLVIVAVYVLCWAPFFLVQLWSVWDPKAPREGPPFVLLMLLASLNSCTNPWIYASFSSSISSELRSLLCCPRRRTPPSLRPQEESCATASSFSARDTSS
Chain of Vasopressin V2 receptor (P32307 whole entry): as above

Row | Compound | K bind [1] | other results
1 | CCOc1ccc(C[C@@H]2NC(=O)CC3(CCCCC3)SSC[C@H](C(=O)N[C@@H](CCCCN)C(N)=O)NC(=O)[C@@H](CCN)NC(=O)[C@H](C(C)C)NC(=O)[C@@H](Cc3ccccc3)NC2=O)cc1 | 26 nM | –
2 | CCOc1ccc(C[C@H]2NC(=O)CC3(CCCCC3)SSC[C@@H](C(=O)N3CCC[C@H]3C(=O)N[C@@H](CCCN=C(N)N)C(=O)NCC(N)=O)NC(=O)[C@H](CC(N)=O)NC(=O)[C@H](C(C)C)NC(=O)[C@H](Cc3ccccc3)NC2=O)cc1 | – | ED300 (Rattus norvegicus): 11 µg/kg
3 | CCOc1ccc(C[C@@H]2NC(=O)CC3(CCCCC3)SSC[C@H](C(=O)N3CCC[C@H]3C(=O)N[C@@H](CCCN=C(N)N)C(N)=O)NC(=O)[C@@H](CC(N)=O)NC(=O)[C@H](C(C)C)NC(=O)[C@@H](Cc3ccccc3)NC2=O)cc1 | 12 nM | –
4 | CCOc1ccc(C[C@@H]2NC(=O)CC3(CCCCC3)SSC[C@H](C(=O)N3CCC[C@H]3C(=O)N[C@@H](CCCN=C(N)N)C(=O)NCC(N)=O)NC(=O)[C@@H](CC(N)=O)NC(=O)[C@H](C(C)C)NC(=O)[C@@H](Cc3ccccc3)NC2=O)cc1 | 12 nM | –
5 | CCOc1ccc(C[C@@H]2NC(=O)CC3(CCCCC3)SSC[C@H](C(=O)N[C@H](CCCN=C(N)N)C(N)=O)NC(=O)[C@@H](CCN)NC(=O)[C@H](C(C)C)NC(=O)[C@@H](Cc3ccccc3)NC2=O)cc1 | 4.4 nM | –
6 | CCOc1ccc(C[C@H]2NC(=O)CC3(CCCCC3)SSC[C@@H](C(=O)N[C@@H](CCCNC(=N)N)C(N)=O)NC(=O)[C@H](CCN)NC(=O)[C@H](C(C)C)NC(=O)[C@H](Cc3ccccc3)NC2=O)cc1 | – | Ki (Vasopressin V2 receptor): 2.5 nM
7 | CCOc1ccc(C[C@H]2NC(=O)CC3(CCCCC3)SSC[C@@H](C(=O)N3CCC[C@H]3C(=O)N[C@@H](CCCN=C(N)N)C(N)=O)NC(=O)[C@H](CC(N)=O)NC(=O)[C@H](C(C)C)NC(=O)[C@H](Cc3ccccc3)NC2=O)cc1 | – | ED300 (Rattus norvegicus): 9 µg/kg

— ChEMBL document CHEMBL1123293, “Potent vasopressin antagonists lacking the proline residue at position 7” (J Med Chem, 1986)
